Results: ChEMBL document CHEMBL1139509, “Design, synthesis, and antipicornavirus activity of 1-[5-(4-arylphenoxy)alkyl]-3-pyridin-4-ylimidazolidin-2-one derivatives” (J Med Chem, 2005)

Columns and labels:
[1] = system: Enterovirus; experiment: In vitro inhibitory concentration against human enterovirus EV71-4643 strain; assay type: functional, organism-based, Enterovirus A71
Summary of the method: (§1)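 CPE-inhibition (neutralization) assay on RD cells seeded at 3 × 10⁵ cells/mL in DMEM/10% FBS and grown 24-30 h to about 90% confluency. Virus (100 TCID50) was mixed with graded compound concentrations and adsorbed 1 h at 37 °C. Cells were overlaid with DMEM, 5% FBS and 2% DMSO, incubated 64 h at 37 °C, then glutaraldehyde-fixed and crystal violet-stained, with A570 read-out. IC50 is 50% CPE reduction versus virus control. Triplicate, at least twice.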

[2] = Cytotoxicity against human rhabdomyosarcoma cells; assay type: cell-based
Summary of the method: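 RD (rhabdomyosarcoma) cells were exposed to test compounds at various concentrations for 96 h at 37 °C. Viable cells were counted by trypan blue staining. CC50 is the concentration that reduces viability to 50% of the untreated control culture. Triplicate, run at least twice.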

[3] = system: Enterovirus; experiment: In vitro inhibitory concentration against human enterovirus EV71-2231 strain; assay type: functional, organism-based, Enterovirus A71; summary of the method: as §1
[4] = system: Enterovirus; experiment: Ratio of CC50 to that of IC50 against human enterovirus EV71-2231 strain; assay type: functional, Enterovirus A71
[5] = system: Enterovirus; experiment: Ratio of CC50 to that of IC50 against human enterovirus EV71-4643 strain; assay type: functional, Enterovirus A71
[6] = system: Enterovirus; experiment: Inhibitory concentration against human enterovirus EV71 (2086) genotype C; assay type: functional, organism-based, Viruses; summary of the method: as §1
[7] = system: Enterovirus; experiment: Inhibitory concentration against human enterovirus EV71 (BrCr) genotype A; assay type: functional, organism-based, Viruses; summary of the method: as §1
[8] = system: Coxsackievirus; experiment: Inhibitory concentration against Coxsackievirus B2; assay type: functional, organism-based, Viruses; summary of the method: as §1
[9] = system: Coxsackievirus; experiment: Inhibitory concentration against Coxsackievirus B6; assay type: functional, organism-based, Viruses; summary of the method: as §1
[10] = system: Coxsackievirus; experiment: Inhibitory concentration against Coxsackievirus A16; assay type: functional, organism-based, Viruses; summary of the method: as §1
[11] = system: Coxsackievirus; experiment: Inhibitory concentration against Coxsackievirus B1; assay type: functional, organism-based, Viruses; summary of the method: as §1
[12] = system: Coxsackievirus; experiment: Inhibitory concentration against Coxsackievirus B5; assay type: functional, organism-based, Viruses; summary of the method: as §1
[13] = system: Coxsackievirus; experiment: Inhibitory concentration against Coxsackievirus B4; assay type: functional, organism-based, Viruses; summary of the method: as §1
[14] = system: Coxsackievirus; experiment: Inhibitory concentration against Coxsackievirus A9; assay type: functional, organism-based, Viruses; summary of the method: as §1
[15] = system: Enterovirus; experiment: Inhibitory concentration against human enterovirus EV71 (2231) genotype C; assay type: functional, organism-based, Viruses; summary of the method: as §1
[16] = system: rhinovirus A2; experiment: Inhibitory concentration against Human rhinovirus 2; assay type: functional, organism-based, human rhinovirus type 2; settings: Rhinovirus A; summary of the method: as §1
[17] = Inhibitory concentration against Human rhinovirus 14; assay type: functional, human rhinovirus type 14; summary of the method: as §1
[18] = system: Enterovirus; experiment: Inhibitory concentration against human enterovirus EV68; assay type: functional, organism-based, Viruses
[19] = system: Enterovirus; experiment: Inhibitory concentration against human enterovirus EV71 (4643) genotype C; assay type: functional, organism-based, Viruses; summary of the method: as §1
[20] = Inhibitory concentration against Echovirus 9; assay type: functional, Viruses; summary of the method: as §1
[21] = system: Coxsackievirus; experiment: Inhibitory concentration against Coxsackievirus B3; assay type: functional, organism-based, Viruses; summary of the method: as §1
[22] = Inhibitory concentration against Echovirus 29; assay type: functional, Viruses; summary of the method: as §1
[23] = system: Enterovirus; experiment: Inhibitory concentration against human enterovirus EV71 (1743) genotype B; assay type: functional, organism-based, Viruses; summary of the method: as §1
[24] = system: Coxsackievirus; experiment: Inhibitory concentration against Coxsackievirus A10; assay type: functional, organism-based, Viruses; summary of the method: as §1
[25] = system: Coxsackievirus; experiment: Inhibitory concentration against Coxsackievirus A24; assay type: functional, organism-based, Viruses; summary of the method: as §1

O=C1N(CCN(CCOc2ccc(-c3ccc(Cl)cc3)cc2)Cc2ccccc2)CCN1c1ccncc1
IC50 [1]: > 5000 nM | CC50 [2]: > 5000 nM | IC50 [3]: > 5000 nM

CN(CCOc1ccc(-c2ccc(Cl)cc2)cc1)CCN1CCN(c2ccncc2)C1=O
IC50 [1]: 400 nM | CC50 [2]: 25000 nM | IC50 [3]: 1180 nM

CCC(CCOc1ccc(-c2ccc(Cl)cc2)cc1)CCN1CCN(c2ccncc2)C1=O (stereo unspecified)
IC50 [1]: 170 nM | CC50 [2]: > 25000 nM | IC50 [3]: 600 nM

O=C1N(CCC2(CCOc3ccc(-c4ccc(Cl)cc4)cc3)CCCCC2)CCN1c1ccncc1
IC50 [1]: > 25000 nM | CC50 [2]: > 25000 nM | IC50 [3]: > 25000 nM

CCCc1nc(-c2ccc(OCCC(C)CCN3CCN(c4ccncc4)C3=O)cc2)no1 (stereo unspecified)
Selectivity index [4]: >227 | IC50 [1]: 19 nM | CC50 [2]: > 12500 nM | IC50 [3]: 55 nM | Selectivity index [5]: >657

CC(CCCCOc1ccc(-c2ccc(Cl)cc2)cc1)N1CCN(c2ccncc2)C1=O (stereo unspecified)
IC50 [1]: 36 nM | CC50 [2]: 12500 nM | IC50 [3]: 230 nM

CC(CCOc1ccc(-c2noc(C(F)(F)F)n2)cc1)CCN1CCN(c2ccncc2)C1=O (stereo unspecified)
Selectivity index [4]: >1041 | IC50 [1]: 1.4 nM | CC50 [2]: > 25000 nM | IC50 [3]: 24 nM | Selectivity index [5]: >17857

O=C1N(Cc2ccc(COc3ccc(-c4ccc(Cl)cc4)cc3)cc2)CCN1c1ccncc1
IC50 [1]: > 1250 nM | CC50 [2]: > 1250 nM | IC50 [3]: > 1250 nM

CC(C)(CCCOc1ccc(-c2ccc(Cl)cc2)cc1)CN1CCN(c2ccncc2)C1=O
IC50 [1]: 94 nM | CC50 [2]: 20000 nM | IC50 [3]: 720 nM

O=C1N(Cc2cccc(COc3ccc(-c4ccc(Cl)cc4)cc3)n2)CCN1c1ccncc1
IC50 [1]: > 25000 nM | CC50 [2]: > 25000 nM | IC50 [3]: > 25000 nM

O=C1N(CCC(CCOc2ccc(-c3ccc(Cl)cc3)cc2)c2ccccc2)CCN1c1ccncc1 (stereo unspecified)
IC50 [1]: > 25000 nM | CC50 [2]: > 25000 nM | IC50 [3]: > 25000 nM

O=C1N(CCN(CCOc2ccc(-c3ccc(Cl)cc3)cc2)Cc2ccc(Cl)cc2)CCN1c1ccncc1
IC50 [1]: > 25000 nM | CC50 [2]: > 25000 nM | IC50 [3]: > 25000 nM

O=C1N(Cc2ccccc2COc2ccc(-c3ccc(Cl)cc3)cc2)CCN1c1ccncc1
IC50 [1]: > 1250 nM | CC50 [2]: > 1250 nM | IC50 [3]: > 1250 nM

CC(C)(CCCN1CCN(c2ccncc2)C1=O)COc1ccc(-c2ccc(Cl)cc2)cc1
IC50 [1]: 130 nM | CC50 [2]: > 25000 nM | IC50 [3]: > 25000 nM

CCc1nc(-c2ccc(OCCC(C)CCN3CCN(c4ccncc4)C3=O)cc2)no1 (stereo unspecified)
IC50 [6]: 4 nM | IC50 [7]: 10 nM | IC50 [8]: 4790 nM | IC50 [9]: > 25000 nM | IC50 [10]: 87 nM | IC50 [11]: 46 nM | Selectivity index [4]: >1666 | IC50 [12]: 4500 nM | IC50 [13]: 1270 nM | IC50 [14]: > 25000 nM | IC50 [15]: 15 nM | IC50 [16]: 1580 nM | IC50 [17]: 830 nM | IC50 [18]: 5460 nM | IC50 [19]: 0.5 nM | IC50 [1]: 0.5 nM | IC50 [20]: 500 nM | IC50 [21]: > 25000 nM | IC50 [22]: 2630 nM | IC50 [23]: 15 nM | IC50 [24]: 560 nM | CC50 [2]: > 25000 nM | IC50 [3]: 15 nM | Selectivity index [5]: >50000 | IC50 [25]: 150 nM

O=C1N(CCC(CCOc2ccc(-c3ccc(Cl)cc3)cc2)C(F)(F)F)CCN1c1ccncc1 (stereo unspecified)
IC50 [1]: 740 nM | CC50 [2]: > 12500 nM | IC50 [3]: 2540 nM

CC(CCOc1ccc(-c2ccc(Cl)cc2)cc1)CCN1CCN(c2ccncc2)C1=O (stereo unspecified)
IC50 [7]: 69 nM | IC50 [8]: > 12500 nM | IC50 [9]: > 12500 nM | IC50 [10]: 900 nM | IC50 [11]: 2890 nM | Selectivity index [4]: >657 | IC50 [12]: 1320 nM | IC50 [13]: 1240 nM | IC50 [14]: 33 nM | IC50 [15]: 38 nM | IC50 [16]: > 12500 nM | IC50 [17]: 7910 nM | IC50 [18]: 2680 nM | IC50 [19]: 9.3 nM | IC50 [1]: 9.3 nM | IC50 [20]: 2630 nM | IC50 [21]: > 12500 nM | IC50 [22]: 40 nM | IC50 [23]: 16 nM | IC50 [24]: 1710 nM | CC50 [2]: > 25000 nM | IC50 [3]: 38 nM | Selectivity index [5]: >2688 | IC50 [25]: 250 nM

CC(C)(CCOc1ccc(-c2ccc(Cl)cc2)cc1)CCN1CCN(c2ccncc2)C1=O
IC50 [1]: 41 nM | CC50 [2]: > 25000 nM | IC50 [3]: 140 nM

CC(C)C(CCOc1ccc(-c2ccc(Cl)cc2)cc1)CCN1CCN(c2ccncc2)C1=O (stereo unspecified)
IC50 [1]: 2110 nM | CC50 [2]: > 25000 nM | IC50 [3]: > 25000 nM

Cc1cc(COc2ccc(-c3ccc(Cl)cc3)cc2)cc(CN2CCN(c3ccncc3)C2=O)c1
IC50 [1]: 22900 nM | CC50 [2]: > 25000 nM | IC50 [3]: > 25000 nM

Cc1ccc(CN(CCOc2ccc(-c3ccc(Cl)cc3)cc2)CCN2CCN(c3ccncc3)C2=O)cc1
IC50 [1]: > 12500 nM | CC50 [2]: > 12500 nM | IC50 [3]: > 12500 nM

Cc1nc(-c2ccc(OCCC(C)CCN3CCN(c4ccncc4)C3=O)cc2)no1 (stereo unspecified)
Selectivity index [4]: >625 | IC50 [1]: 0.9 nM | CC50 [2]: > 6250 nM | IC50 [3]: 10 nM | Selectivity index [5]: >6944

O=C1N(Cc2cccc(COc3ccc(-c4ccc(Cl)cc4)cc3)c2)CCN1c1ccncc1
IC50 [1]: 160 nM | CC50 [2]: > 6250 nM | IC50 [3]: 1170 nM

O=C1N(CCOCCOc2ccc(-c3ccc(Cl)cc3)cc2)CCN1c1ccncc1
IC50 [1]: 830 nM | CC50 [2]: 25000 nM | IC50 [3]: 7300 nM

CC(CCCN1CCN(c2ccncc2)C1=O)COc1ccc(-c2ccc(Cl)cc2)cc1 (stereo unspecified)
IC50 [1]: 15 nM | CC50 [2]: > 25000 nM | IC50 [3]: 57 nM

CC(CCCOc1ccc(-c2ccc(Cl)cc2)cc1)CN1CCN(c2ccncc2)C1=O (stereo unspecified)
IC50 [1]: 5 nM | CC50 [2]: > 25000 nM | IC50 [3]: 20 nM

CC(CCOc1ccc(-c2nnn(C)n2)cc1)CCN1CCN(c2ccncc2)C1=O (stereo unspecified)
Selectivity index [4]: >581 | IC50 [1]: 2.8 nM | CC50 [2]: > 25000 nM | IC50 [3]: 43 nM | Selectivity index [5]: >8928

CCCC(CCOc1ccc(-c2ccc(Cl)cc2)cc1)CCN1CCN(c2ccncc2)C1=O (stereo unspecified)
IC50 [1]: 960 nM | CC50 [2]: > 25000 nM | IC50 [3]: > 25000 nM

CCn1nnc(-c2ccc(OCCC(C)CCN3CCN(c4ccncc4)C3=O)cc2)n1 (stereo unspecified)
IC50 [6]: 3 nM | IC50 [7]: 15 nM | IC50 [8]: > 25000 nM | IC50 [9]: > 25000 nM | IC50 [10]: 130 nM | IC50 [11]: 35 nM | Selectivity index [4]: >892 | IC50 [12]: 10400 nM | IC50 [13]: 2740 nM | IC50 [14]: > 25000 nM | IC50 [15]: 14 nM | IC50 [16]: 1450 nM | IC50 [17]: 850 nM | IC50 [18]: 2870 nM | IC50 [19]: 0.9 nM | IC50 [1]: 0.9 nM | IC50 [20]: 280 nM | IC50 [21]: > 25000 nM | IC50 [22]: 3230 nM | IC50 [23]: 18 nM | IC50 [24]: 240 nM | CC50 [2]: > 12500 nM | IC50 [3]: 14 nM | Selectivity index [5]: >13888 | IC50 [25]: 140 nM

O=C1N(CCC(CCOc2ccc(-c3ccc(Cl)cc3)cc2)Cc2ccccc2)CCN1c1ccncc1 (stereo unspecified)
IC50 [1]: > 10000 nM | CC50 [2]: > 10000 nM | IC50 [3]: > 10000 nM

CC(CCCCN1CCN(c2ccncc2)C1=O)Oc1ccc(-c2ccc(Cl)cc2)cc1 (stereo unspecified)
IC50 [1]: 53 nM | CC50 [2]: > 12500 nM | IC50 [3]: 600 nM
